Measurements: ChEMBL document CHEMBL4130549, “Synthesis and bioactivities study of new antibacterial peptide mimics: The dialkyl cationic amphiphiles” (Eur J Med Chem, 2018)
Activity calls are given as the source filed them. The calls are words filed in the database; no cut-off is given here.

Legend:
Staphylococcus aureus [1] = experiment: Antibacterial activity against Staphylococcus aureus ATCC 29213 after 16 to 20 hrs by broth microdilution method; format: functional
Summary of the method: (§1)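 CLSI broth microdilution in cation-adjusted Mueller-Hinton broth. A 4-6 h culture was diluted to about 10⁶ CFU/mL and mixed 1:1 with twofold compound dilutions (256–0.5 µg/mL before mixing) prepared from aqueous stocks. Plates were incubated at 37 °C for 16-20 h. Each concentration was tested in duplicate, and the experiment was repeated at least twice.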

Escherichia coli [2] = experiment: Antibacterial activity against Escherichia coli ATCC 25922 after 16 to 20 hrs by broth microdilution method; format: functional
Summary of the method: (§2)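 Broth microdilution per CLSI in cation-adjusted Mueller-Hinton broth; 4-6 h cultures (~10⁸ CFU/mL) diluted to ~10⁶ CFU/mL and mixed 1:1 with twofold dilutions of water-dissolved compound (256 to 0.5 µg/mL). Incubated 16-20 h at 37 °C; MIC read visually. Each concentration run in duplicate, whole experiment repeated at least twice. MRSA, KPC and NDM-1 strains were clinical isolates.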

Salmonella enterica = experiment: Antibacterial activity against Salmonella enterica after 16 to 20 hrs by broth microdilution method; format: functional; summary of the method: as §2
Klebsiella pneumoniae [3] = experiment: Antibacterial activity against carbapenemase-producing Klebsiella pneumoniae after 16 to 20 hrs by broth microdilution method; format: functional; summary of the method: as §2
[4] = Hemolytic activity in sheep RBC after 1 hr; format: ADME, cell-based, Ovis aries, Erythrocyte; conditions: sheep red blood cells (erythrocytes)
Summary of the method: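 Sheep RBCs suspended at 5% in PBS; 150 µL added to 50 µL compound dilutions (5120 to 10 µg/mL series). Incubated 1 h at 37 °C, then centrifuged; supernatant absorbance read at 540 nm. Lysis (%) = (A−A0)/(Atotal−A0)×100, with untreated 5% RBC as A0 and 0.1% Triton X-100 as total.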

Staphylococcus aureus [5] = experiment: Antibacterial activity against methicillin-resistant Staphylococcus aureus isolate M2 after 16 to 20 hrs by broth microdilution method; format: functional; summary of the method: as §1
Staphylococcus aureus [6] = experiment: Antibacterial activity against methicillin-resistant Staphylococcus aureus isolate M8 after 16 to 20 hrs by broth microdilution method; format: functional; summary of the method: as §1
Klebsiella pneumoniae [7] = experiment: Antibacterial activity against carbapenemase-producing Klebsiella pneumoniae isolate K2 after 16 to 20 hrs by broth microdilution method; format: functional; summary of the method: as §2
Klebsiella pneumoniae [8] = experiment: Antibacterial activity against carbapenemase-producing Klebsiella pneumoniae isolate K10 after 16 to 20 hrs by broth microdilution method; format: functional; summary of the method: as §2
Enterobacteriaceae [9] = experiment: Antibacterial activity against NDM-1-producing Enterobacteriaceae isolate N3 after 16 to 20 hrs by broth microdilution method; format: functional; summary of the method: as §2
Enterobacteriaceae [10] = experiment: Antibacterial activity against NDM-1-producing Enterobacteriaceae isolate N6 after 16 to 20 hrs by broth microdilution method; format: functional; summary of the method: as §2
Staphylococcus aureus [11] = experiment: Bactericidal activity against methicillin-resistant Staphylococcus aureus after 20 to 24 hrs in presence of 50% serum by broth microdilution method; format: functional, organism-based
Summary of the method: (§3)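 MRSA at 10⁵ CFU/mL in 50% Mueller-Hinton broth plus 50% sheep serum, plasma or defibrinated whole blood. Serum and plasma were separated by centrifugation at 3,500 rpm for 10 min. Aqueous compound dilutions (512–4 µg/mL before mixing) were combined 1:3 with the suspension and incubated 20-24 h at 37 °C. Wells were plated on Mueller-Hinton agar for a further 20-24 h; MBC was taken as no colonies.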

Staphylococcus aureus [12] = experiment: Ratio of MBC for methicillin-resistant Staphylococcus aureus in presence of 50% blood to MBC for methicillin-resistant Staphylococcus aureus; format: functional; summary of the method: as §3
Escherichia coli [13] = experiment: Induction of inner membrane permeabilization in Escherichia coli ATCC 25922 at 20 ug/ml measured every 2 mins for 12 mins by propidium iodide staining based fluorescence assay; format: functional, organism-based
Summary of the method: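 Mid-log cells (~10^8 CFU/mL) pre-incubated with propidium iodide (10 µM, 50 µL), 30 min for S. aureus and 40 min for E. coli. Fluorescence (ex 535/em 617 nm) read for 8 min, then compound added to 20 µg/mL final and monitored every 2 min for 12 min. Water-treated control.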

Escherichia coli [14] = experiment: Induction of outer membrane permeabilization in Escherichia coli ATCC 25922 at 20 ug/ml measured every 2 mins for 12 mins by NPN staining based fluorescence assay; format: functional, organism-based
Summary of the method: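 Mid-log E. coli (~10^8 CFU/mL) in black plates pre-incubated about 40 min with NPN (10 µM, 50 µL). Baseline read 8 min (ex 350/em 420 nm), then compound added to 20 µg/mL final and fluorescence followed every 2 min for 12 min. Water-treated control.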

Staphylococcus aureus [15] = experiment: Bactericidal activity against Staphylococcus aureus after 20 to 24 hrs using compounds preincubated with 50% plasma for 3 to 6 hrs by broth microdilution method
HeLa [16] = experiment: Cytotoxicity against human HeLa cells assessed as altered morphology at 1 to 2 times MIC after 24 hrs by optical microscopic method; format: cell-based
Summary of the method: (§4)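 HeLa cells kept in DMEM with 10% FBS at 37 °C and 5% CO2, seeded in 12-well plates and left to adhere overnight. Cells then exposed 24 h to 1, 2, 4, 8 and 16 µg/mL, with 0.1% Triton X-100 as positive control and untreated wells as negative control. Cells washed with PBS, imaged for morphology, and stained 15 min at 37 °C with 2 µM calcein AM plus 4.5 µM PI for live/dead fluorescence.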

HeLa [17] = experiment: Cytotoxicity against human HeLa cells at 1 to 2 times MIC after 24 hrs by calcein AM/propidium iodide staining based fluorescence microscopic method; format: cell-based; summary of the method: as §4
Staphylococcus aureus [18] = experiment: Antibiofilm activity against Staphylococcus aureus ATCC 29213 assessed as bacterial cell viability in biofilm at 32 ug/ml after 24 hrs (reference value: 21.9 log10CFU/ml); format: functional
Summary of the method: (§5)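 Mid-log cells at ~10⁵ CFU/mL grown stationary in 96-well plates (S. aureus in MHB for 24 h; E. coli in M9 with 0.02% casamino acids and 0.5% glycerol for 72 h). After washing, biofilms exposed 24 h at 37 °C to 2-128 µg/mL; detached with trypsin-EDTA, serially plated, viability given as log10 CFU/well against an untreated control.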

Escherichia coli [19] = experiment: Antibiofilm activity against Escherichia coli ATCC 25922 assessed as bacterial cell viability in biofilm at 2 ug/ml after 24 hrs (reference value: 25.9 log10CFU/ml); format: functional; summary of the method: as §5
Escherichia coli [20] = experiment: Antibiofilm activity against Escherichia coli ATCC 25922 assessed as bacterial cell viability in biofilm at 4 ug/ml after 24 hrs (reference value: 25.9 log10CFU/ml); format: functional; summary of the method: as §5
Staphylococcus aureus [21] = experiment: Antibiofilm activity against Staphylococcus aureus ATCC 29213 after 24 hrs by crystal violet staining method; format: functional
Summary of the method: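 MBIC: twofold dilutions in MHB inoculated with 1:1000-diluted exponential-phase culture (10⁸ CFU/mL), 24 h at 37 °C. Wells rinsed, stained 10 min with 0.1% crystal violet, dye dissolved in ethanol, OD540 read; MBIC80 taken from dose–response versus untreated wells.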

Staphylococcus aureus [22] = experiment: Antibacterial activity against Staphylococcus aureus ATCC 29213 after 20 serial passages measured after 16 to 20 hrs by broth microdilution method; format: functional, organism-based
Summary of the method: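 Sub-MIC serial passaging: after an initial broth microdilution MIC, cells grown at MIC/2 were transferred into a new MIC assay after each 24 h incubation, for 20 passages. MIC was plotted against days to follow resistance development. Passaging controls were norfloxacin for S. aureus and colistin for E. coli.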

## CCCCCCCCN(CCCCCCCC)C(=O)[C@@H](N)CCCCN.Cl.Cl
Staphylococcus aureus [1]
  MIC: 2 µg/mL
Escherichia coli [2]
  MIC: 2 µg/mL
Salmonella enterica
  MIC: 4 µg/mL
Klebsiella pneumoniae [3]
  MIC: 1 µg/mL
[4]
  HC50 at 1 h: 225 µg/mL
Staphylococcus aureus [5]
  MIC: 1 µg/mL
Staphylococcus aureus [6]
  MIC: 1 µg/mL
Klebsiella pneumoniae [7]
  MIC: 2 µg/mL
Klebsiella pneumoniae [8]
  MIC: 2 µg/mL
Enterobacteriaceae [9]
  MIC: 8 µg/mL
Enterobacteriaceae [10]
  MIC: 4 µg/mL
Staphylococcus aureus [11]
  Activity: Active
Staphylococcus aureus [12]
  Ratio: 8 - 16
Escherichia coli [13]
  Activity: Active
Escherichia coli [14]
  Activity: Active
Staphylococcus aureus [15]
  MBC: 16 µg/mL

## CCCCCCCCN(CCCCCCCC)C(=O)[C@@H](N)CCCN=C(N)N.Cl.Cl.Cl
Staphylococcus aureus [1]
  MIC: 1 µg/mL
Escherichia coli [2]
  MIC: 2 µg/mL
Salmonella enterica
  MIC: 8 µg/mL
Klebsiella pneumoniae [3]
  MIC: 4 µg/mL
[4]
  HC50 at 1 h: 124 µg/mL
Staphylococcus aureus [5]
  MIC: 1 µg/mL
Staphylococcus aureus [6]
  MIC: 1 µg/mL
Klebsiella pneumoniae [7]
  MIC: 4 µg/mL
Klebsiella pneumoniae [8]
  MIC: 4 µg/mL
Enterobacteriaceae [9]
  MIC: 8 µg/mL
Enterobacteriaceae [10]
  MIC: 4 µg/mL
Staphylococcus aureus [11]
  Activity: Active
Staphylococcus aureus [12]
  Ratio: 8 - 16
Escherichia coli [13]
  Activity: Active
Escherichia coli [14]
  Activity: Active
Staphylococcus aureus [15]
  MBC: 16 µg/mL

## CCCCCCCCCCN(CCCCCCCCCC)C(=O)[C@@H](N)CCCCN.Cl.Cl
Staphylococcus aureus [1]
  MIC: 4 µg/mL
Escherichia coli [2]
  MIC: 2 µg/mL
Salmonella enterica
  MIC: 2 µg/mL
Klebsiella pneumoniae [3]
  MIC: 2 µg/mL
[4]
  HC50 at 1 h: 98 µg/mL
Staphylococcus aureus [5]
  MIC: 1 µg/mL
Staphylococcus aureus [6]
  MIC: 1 µg/mL
Klebsiella pneumoniae [7]
  MIC: 4 µg/mL
Klebsiella pneumoniae [8]
  MIC: 4 µg/mL
Enterobacteriaceae [9]
  MIC: 4 µg/mL
Enterobacteriaceae [10]
  MIC: 4 µg/mL
Staphylococcus aureus [11]
  Activity: Active
Staphylococcus aureus [12]
  Ratio: 8 - 16
Escherichia coli [13]
  Activity: Active
Escherichia coli [14]
  Activity: Active
Staphylococcus aureus [15]
  MBC: 16 µg/mL

## CCCCCCCCCCN(CCCCCCCCCC)C(=O)[C@@H](N)CCCN=C(N)N.Cl.Cl.Cl
Staphylococcus aureus [1]
  MIC: 2 µg/mL
Escherichia coli [2]
  MIC: 8 µg/mL
Salmonella enterica
  MIC: 4 µg/mL
Klebsiella pneumoniae [3]
  MIC: 4 µg/mL
[4]
  HC50 at 1 h: 87 µg/mL
Staphylococcus aureus [5]
  MIC: 1 µg/mL
Staphylococcus aureus [6]
  MIC: 2 µg/mL
Klebsiella pneumoniae [7]
  MIC: 4 µg/mL
Klebsiella pneumoniae [8]
  MIC: 4 µg/mL
Enterobacteriaceae [9]
  MIC: 4 µg/mL
Enterobacteriaceae [10]
  MIC: 4 µg/mL
Staphylococcus aureus [11]
  Activity: Active
Staphylococcus aureus [12]
  Ratio: 8 - 16
Escherichia coli [13]
  Activity: Active
Escherichia coli [14]
  Activity: Active
Staphylococcus aureus [15]
  MBC: 16 µg/mL

## CCCCCCCCCN(CCCCCCCCC)C(=O)[C@@H](N)CCCN=C(N)N.Cl.Cl.Cl
Staphylococcus aureus [1]
  MIC: 1 µg/mL
Escherichia coli [2]
  MIC: 2 µg/mL
Salmonella enterica
  MIC: 4 µg/mL
Klebsiella pneumoniae [3]
  MIC: 4 µg/mL
[4]
  HC50 at 1 h: 119 µg/mL
Staphylococcus aureus [5]
  MIC: 1 µg/mL
Staphylococcus aureus [6]
  MIC: 2 µg/mL
Klebsiella pneumoniae [7]
  MIC: 4 µg/mL
Klebsiella pneumoniae [8]
  MIC: 4 µg/mL
Enterobacteriaceae [9]
  MIC: 4 µg/mL
Enterobacteriaceae [10]
  MIC: 4 µg/mL
Staphylococcus aureus [11]
  Activity: Active
Staphylococcus aureus [12]
  Ratio: 8 - 16
Escherichia coli [13]
  Activity: Active
Escherichia coli [14]
  Activity: Active
HeLa [16]
  Activity: Non-Toxic
HeLa [17]
  Activity: Non-Toxic
Staphylococcus aureus [15]
  MBC: 16 µg/mL

## CCCCCCCCCN(CCCCCCCCC)C(=O)[C@@H](N)CCCCN.Cl.Cl
Staphylococcus aureus [1]
  MIC: 1 µg/mL
Escherichia coli [2]
  MIC: 2 µg/mL
Salmonella enterica
  MIC: 2 µg/mL
Klebsiella pneumoniae [3]
  MIC: 2 µg/mL
[4]
  HC50 at 1 h: 133 µg/mL
Staphylococcus aureus [5]
  MIC: 1 µg/mL
Staphylococcus aureus [6]
  MIC: 1 µg/mL
Klebsiella pneumoniae [7]
  MIC: 2 µg/mL
Klebsiella pneumoniae [8]
  MIC: 2 µg/mL
Enterobacteriaceae [9]
  MIC: 2 µg/mL
Enterobacteriaceae [10]
  MIC: 2 µg/mL
Staphylococcus aureus [11]
  Activity: Active
Staphylococcus aureus [12]
  Ratio: 8 - 16
Staphylococcus aureus [18]
  Activity: 9.9 log10CFU
Escherichia coli [19]
  Activity: 24.7 log10CFU
Escherichia coli [20]
  Activity: 23.9 log10CFU
Staphylococcus aureus [21]
  MBIC80: 18 µg/mL
  MBIC90: 26.9 µg/mL
Escherichia coli [13]
  Activity: Active
Escherichia coli [14]
  Activity: Active
HeLa [16]
  Activity: Non-Toxic
HeLa [17]
  Activity: Non-Toxic
Staphylococcus aureus [22]
  Activity: Active
Staphylococcus aureus [15]
  MBC: 16 µg/mL
